Compound activity deposited in PubChem by Broad Institute.
PfHsp90 set2 = growth inhibition of PfHsp90-expressing yeast, primary screen, antimalarial PfHsp90 inhibitor project, S. cerevisiae, BacTiter-Glo luminescence, single point, set 2 | 310,000 compounds, 0.32% hits | BacTiter-Glo ATP, 48 h; yeast lacking PDR1 and PDR3 efflux regulators | inhibition, % at 9.4 µM | AID 504621, 2011;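 active means every replicate shows inhibition above about 80%, whatever the replicate mean, limit read from the data; inconclusive means mean inhibition reaches the set limit but some replicate falls short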;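 further: 0% = DMSO neutral controls and 100% = 20 µM radicicol positive controls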
FN deposit inh = inhibitors of fibronectin matrix deposition, primary screen, AH1F cells, Alexa488-fibronectin fluorescence, plate reader; AH1F fibroblasts, overnight; inhibition, % at 12.6 µM; 350,000 compounds, 0.086% hits;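 active means mean inhibition across replicates of 30% or more, regardless of how many single replicates reach that level; inconclusive means mean under 30% yet at least half of replicates reach 30%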;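 further: positive control wells lacked labelled fibronectin entirely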
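Material: AH1F fibroblasts assembling fluorescent fibronectin matrix; amount: 10000 AH1F cells/well; medium: DMEM, 2% serum; reagent: Alexa488-fibronectin, 24 nM final in well; dosing: single compound dose, delivered by pin transfer; incubation: 1 h adhesion, overnight exposure; detection: fluorescence after three HBSS washes, excitation 485 nm, emission 525 nm; measure: fibronectin deposition inhibition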
Rtt109 HAT inh = inhibitors of C. albicans Rtt109/Vps75 HAT, primary screen, biochemical, ThioGlo CoA-SH fluorescence, plate reader. Histone acetyltransferase RTT109 (Candida albicans (strain SC5314 / ATCC MYA-2876)), …. purified Rtt109/Vps75, 4 h. inhibition, % at 34.9 µM. 330,000 compounds, 0.16% hits. AID 540336, 2011;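 active means inhibition of at least 50% in every replicate; inconclusive means best replicate reaches 50% inhibition but some replicates fall short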
Target sequence (Q5AAJ8 whole entry, looked up): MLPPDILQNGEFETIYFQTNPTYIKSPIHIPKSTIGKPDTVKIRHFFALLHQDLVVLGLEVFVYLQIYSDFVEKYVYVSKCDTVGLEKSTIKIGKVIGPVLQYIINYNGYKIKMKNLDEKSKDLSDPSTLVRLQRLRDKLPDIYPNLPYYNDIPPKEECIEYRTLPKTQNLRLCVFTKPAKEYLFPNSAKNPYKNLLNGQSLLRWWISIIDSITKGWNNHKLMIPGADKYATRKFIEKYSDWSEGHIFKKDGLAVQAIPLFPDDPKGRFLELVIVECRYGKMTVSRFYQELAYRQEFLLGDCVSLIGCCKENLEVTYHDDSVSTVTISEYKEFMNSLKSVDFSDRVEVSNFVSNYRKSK
PglD inh = C. jejuni PglD acetyltransferase inhibitors, primary screen, biochemical, DTNB colorimetric, single point | UDP-N-acetylbacillosamine N-acetyltransferase PglD (Campylobacter jejuni) | purified PglD enzyme, DTNB colorimetric CoA detection | 360,000 compounds, 0.098% hits | inhibition, % at 12.5 µM | AID 602405, 2012; in the data active means inhibition above about 16%, passing the limit was not always enough; inconclusive means no clear call, values can overlap the other calls
SKKanGAS inh = S. pyogenes SKKanGAS growth inhibitors in kanamycin, primary screen, streptokinase expression inhibitor project, SKKanGAS strain, BacTiter-Glo luminescence; 6 h; inhibition, % at 7.5 µM; 300,000 compounds, 1.3% hits;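 active means mean replicate score, as percent of positive control median, at least 50; inconclusive means mean below 50 but one replicate at or above 50; inactive means mean and every replicate below 50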;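 further: strain carries kanamycin resistance gene driven by streptokinase promoter and grows in 40 µg/ml kanamycin; loss of luminescence reflects streptokinase promoter inhibition or plain growth inhibition; 0% = median of DMSO wells and 100% = positive control at its reference dose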
CSC inhib = cancer stem cell viability inhibitors, primary screen, luminescence | cancer stem cell-like cells viability | inhibition, % at 7.5 µM | 300,000 compounds, 1.1% hits; in the data active means inhibition above about 75%; inconclusive means no clear call, values can overlap the other calls; tested in HMLE shEcad cells
* = called active by the depositor. Only some compounds are listed: those with a hit (about 1.7% of all), similar ones and a draw of the others.

What do the screens show for `O=c1cc(N2CCCCC2)c(-c2ccccc2)nn1Cc1ccc(Cl)cc1Cl`?
PfHsp90 set2: -31.1; Rtt109 HAT inh: 7.7; PglD inh: 1.1; SKKanGAS inh: 105.0*; CSC inhib: 82.7*

What do the screens show for `O=c1c2cc(Cl)ccc2nc(-c2ccc(Cl)c(Cl)c2)n1O`?
PfHsp90 set2: 17.8; FN deposit inh: -5.3; Rtt109 HAT inh: -4.8; PglD inh: -6.0; SKKanGAS inh: 74.5*; CSC inhib: 120.1*

What do the screens show for `Cc1ccc(CNC(=O)c2ccc3c(=O)[nH]c4c(C(=O)NCC5CCCO5)sc(=S)n4c3c2)cc1` (centres undefined)?
PfHsp90 set2: -6.1; FN deposit inh: 0.7; Rtt109 HAT inh: 2.1; PglD inh: -4.3; SKKanGAS inh: 55.8*; CSC inhib: 2.4

Results for COc1ccc(S(=O)(=O)Nc2ccc3c(c2)C(=O)N([C@H](C)CO)C[C@@H](C)[C@@H](CN(C)Cc2ccc4c(c2)OCO4)OCCCC[C@@H](C)O3)cc1 ?
FN deposit inh: 3.0; PglD inh: -1.7

Results for O=C(Nc1ccccc1)Nc1ccc2c(c1)[C@H]1C[C@H](CC(=O)N3CCOCC3)O[C@@H](CO)[C@H]1O2 ?
FN deposit inh: 1.5; PglD inh: 11.2

Results for COC(=O)C1=C(C)N(Cc2ccccc2)C(=NCc2ccccc2)N[C@H]1c1cccc(C(F)(F)F)c1 ?
PfHsp90 set2: 2.9; Rtt109 HAT inh: 7.8; PglD inh: -5.7; CSC inhib: 121.9*

How did CC(=O)OCCNc1cc(N2CCN(C)CC2)c2noc3c2c1C(=O)c1ccccc1-3 do in these assays?
PfHsp90 set2: 16.0; FN deposit inh: 6.6; Rtt109 HAT inh: -0.3; PglD inh: -1.0

Results for CCCNC(=O)N(C)C[C@H]1Oc2cc(C#CCC(C)C)ccc2S(=O)(=O)N([C@@H](C)CO)C[C@@H]1C ?
FN deposit inh: -11.1; PglD inh: -0.8

What do the screens show for `COc1ccc(NC(=O)Nc2ccc3c(c2)C(=O)N([C@H](C)CO)C[C@H](C)[C@H](CN(C)S(=O)(=O)c2ccc(F)cc2)OCCCC[C@H](C)O3)cc1`?
FN deposit inh: 6.7; PglD inh: -3.9

How did COc1cccc(CN2CCC(N(CCc3ccccc3)Cc3ccccc3)CC2)c1OC do in these assays?
PfHsp90 set2: -22.0; FN deposit inh: 5.9; Rtt109 HAT inh: 9.6; PglD inh: -1.6; SKKanGAS inh: -4.1; CSC inhib: 76.8*

What do the screens show for `C/C(=N\Nc1nc(C)cc(-c2ccccc2)n1)c1ccccc1`?
PfHsp90 set2: 2.2; FN deposit inh: -2.3; Rtt109 HAT inh: -2.9; PglD inh: -9.0; SKKanGAS inh: -5.4; CSC inhib: -12.9

How did C[C@@H]1CN([C@H](C)CO)C(=O)CCCn2cc(nn2)CO[C@@H]1CN(C)S(=O)(=O)c1ccccc1C#N do in these assays?
FN deposit inh: 4.0

Results for COCc1ccc(CN2CCC(n3nccc3NC(=O)C(OC)c3ccccc3)CC2)o1 (centres undefined) ?
PfHsp90 set2: -9.7; FN deposit inh: 2.3; Rtt109 HAT inh: 58.6*; PglD inh: 3.3; SKKanGAS inh: 4.3; CSC inhib: -8.9

What do the screens show for `CCC(=O)N1CCCCN2[C@H](CO)[C@H](c3ccc(C#Cc4ccccc4F)cc3)[C@@H]2C1`?
PglD inh: 13.4

What do the screens show for `COCc1c(C(C)C)nc(C(C)C)c(/C=C/[C@@H](O)C[C@@H](O)CC(=O)O)c1-c1ccc(F)cc1`?
SKKanGAS inh: 7.4; CSC inhib: 105.8*

What do the screens show for `CCCCNc1c(-c2ccc(-c3ccc(C(C)=O)cc3)c(OC)c2)nc2cnccn12`?
PfHsp90 set2: -53.7; Rtt109 HAT inh: -3.0; PglD inh: 6.7; SKKanGAS inh: 63.8*; CSC inhib: 10.3

How did CCN(CC)c1ccc(C(=O)N/N=C/c2ccccc2OC(F)F)cc1 do in these assays?
PfHsp90 set2: -4.9; FN deposit inh: 40.9*; Rtt109 HAT inh: 0.5; SKKanGAS inh: 9.4; CSC inhib: 0.4

How did COc1ccc(C(=O)c2coc3c2C(=O)C(=O)c2ccccc2-3)cc1 do in these assays?
PfHsp90 set2: 12.2; FN deposit inh: -0.4; Rtt109 HAT inh: -2.5; PglD inh: -4.1; SKKanGAS inh: 57.8*; CSC inhib: 51.4

Results for CCn1cc(C(=O)NCc2ccccc2)c(=O)c2cc(F)c(N3CCN(C(=O)c4ccco4)CC3)cc21 ?
PfHsp90 set2: -25.4; Rtt109 HAT inh: 9.5; PglD inh: 4.1; SKKanGAS inh: 28.5; CSC inhib: 14.0

Results for CC1=C(SCc2ccccc2)C(=O)c2ccccc2C1=O ?
PfHsp90 set2: -0.2; Rtt109 HAT inh: 1.7; PglD inh: -7.7

What do the screens show for `Cc1ccc(Nc2cc(C)c3c(O)cccc3n2)cc1C`?
PfHsp90 set2: -9.1; FN deposit inh: 16.8; Rtt109 HAT inh: 17.3; PglD inh: -0.7; SKKanGAS inh: 9.5; CSC inhib: 39.7

How did Oc1ccccc1-c1cc(-c2ccccc2)n[nH]1 do in these assays?
PfHsp90 set2: 37.5; FN deposit inh: -3.1; Rtt109 HAT inh: -9.0; PglD inh: -5.6

Results for C[C@@H]1CCCCO[C@@H](CN(C)S(C)(=O)=O)[C@@H](C)CN([C@H](C)CO)C(=O)c2cc(NC(=O)CCCN(C)C)ccc2O1 ?
PglD inh: 0.8

How did O=C(C[C@@H]1C[C@H]2c3cc(NC(=O)CC4CC4)ccc3O[C@H]2[C@H](CO)O1)NCCN1CCCCC1 do in these assays?
FN deposit inh: 10.5; PglD inh: 3.1

Results for Cc1c(CCOC(=O)C2C3CC4CC(C3)CC2C4)sc[n+]1CC(=O)c1ccc(Br)cc1 (centres undefined) ?
PfHsp90 set2: -33.9; FN deposit inh: -2.0; Rtt109 HAT inh: -1.2; PglD inh: 14.1; SKKanGAS inh: 49.9*; CSC inhib: 107.7*

How did O=c1c2ccccc2nc2n1CCc1c-2[nH]c2ccccc12 do in these assays?
PfHsp90 set2: -3.5; FN deposit inh: 6.9; Rtt109 HAT inh: -1.2; PglD inh: 0.2; CSC inhib: 77.7*

What do the screens show for `Cc1cc(C)c(OCC(=O)Nc2nc(-c3ccccn3)cs2)c(C)c1`?
PfHsp90 set2: -12.6; FN deposit inh: 9.9; Rtt109 HAT inh: 0.8; PglD inh: 5.8; SKKanGAS inh: 97.5*; CSC inhib: -5.7
